Screening results deposited in PubChem by several laboratories.
Sampled rows, rich in hits. Any-hit rate of the full collection: about 4%.
CHOP UPR activ = apoptotic UPR (CHOP) activation. CHO-CHOP luciferase reporter, luminescence; percent of tunicamycin response over DMSO baseline. activation, % at 10 µM. 330,000 compounds, 0.34% hits. AID 449763;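 active = at 10 µM dose, activation of 40% or more, normalized to positive control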
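Test system: CHO-CHOP cells, stable luciferase reporter of PERK-eIF2a-CHOP signalling | Quantity: 500 CHO-CHOP cells per well | Buffer or medium: F12 plus 10% serum | Compound dosing: 10 µM single point, 0.5% DMSO | Schedule: 6 h compound treatment, 37 °C | Signal: Luciferase luminescence | Control set: Tunicamycin high control, DMSO low control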
UPR XBP1 act = adaptive UPR (XBP1) activation; activation, % at 20 µM; AID 463104; CHO-XBP1 luciferase reporter, IRE1-XBP1 UPR activation, luminescence; percent of tunicamycin response, DMSO as zero; 330,000 compounds, 0.33% hits;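 active = versus positive control, 20 µM dose yields 30% or more activation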
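incubation = overnight seeding at 37 °C, 6 h compound treatment at 37 °C | assay system = CHO-XBP1 cells stably carrying IRE1-XBP1-driven luciferase reporter | input = 1000 cells per well | detection = luciferase luminescence | dosing = single point, 20 µM final compound, 1% DMSO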
Mdm2-MdmX inh = human Mdm2/MdmX binding inhibition; O15151+Q00987; SaOS-2 split-luciferase Mdm2/MdmX complementation, luminescence; inhibition, % at 8 µM; 330,000 compounds, 3% hits; AID 485346;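 active = inhibition of at least 50% at 8 µM in the primary screen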
Target sequence (O15151 whole entry, looked up): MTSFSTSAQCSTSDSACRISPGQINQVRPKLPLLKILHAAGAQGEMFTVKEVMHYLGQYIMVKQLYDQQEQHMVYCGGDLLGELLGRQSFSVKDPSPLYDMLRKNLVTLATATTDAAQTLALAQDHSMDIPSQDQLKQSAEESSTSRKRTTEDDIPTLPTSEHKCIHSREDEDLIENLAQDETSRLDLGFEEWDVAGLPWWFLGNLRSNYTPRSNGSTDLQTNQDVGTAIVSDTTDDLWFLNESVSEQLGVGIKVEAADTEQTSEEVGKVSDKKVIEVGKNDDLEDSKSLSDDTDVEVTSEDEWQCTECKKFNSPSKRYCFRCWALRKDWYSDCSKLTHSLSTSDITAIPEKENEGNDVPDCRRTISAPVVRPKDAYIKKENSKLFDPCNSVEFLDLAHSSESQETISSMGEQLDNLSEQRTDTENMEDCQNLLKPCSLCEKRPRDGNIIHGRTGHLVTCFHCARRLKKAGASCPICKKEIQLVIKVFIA
Target sequence (Q00987 whole entry, looked up): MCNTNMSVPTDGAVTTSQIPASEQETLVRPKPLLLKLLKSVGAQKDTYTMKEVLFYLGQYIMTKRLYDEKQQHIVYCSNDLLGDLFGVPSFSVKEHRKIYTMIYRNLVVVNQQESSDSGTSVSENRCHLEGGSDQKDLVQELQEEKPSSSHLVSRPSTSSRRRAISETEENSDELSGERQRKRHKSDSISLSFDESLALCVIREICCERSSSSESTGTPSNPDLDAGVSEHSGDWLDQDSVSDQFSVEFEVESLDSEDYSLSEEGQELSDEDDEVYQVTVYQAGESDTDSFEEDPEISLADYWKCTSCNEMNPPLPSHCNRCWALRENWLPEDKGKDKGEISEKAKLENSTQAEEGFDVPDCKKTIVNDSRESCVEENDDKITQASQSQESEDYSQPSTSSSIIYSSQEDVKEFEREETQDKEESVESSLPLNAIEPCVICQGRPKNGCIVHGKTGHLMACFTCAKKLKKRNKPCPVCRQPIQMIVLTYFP
ABHD5 PLIN5 PPI = ABHD5-PLIN5 protein interaction inhibition; Q00G26+Q8WTS1; Split G. princeps luciferase complementation, luminescence, 4 h; inhibition, % at 4 µM; 360,000 compounds, 0.78% hits; AID 602281;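 active = inhibition above the mean inhibition across every tested compound plus 3 SD, cut at about 22% in these data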
Granule exo inh = blocks lytic granule exocytosis; inhibition, % at 10 µM; TALL-104 LAMP-1 surface exposure, flow cytometry; cells stimulated with thapsigargin and PMA; 360,000 compounds, 0.66% hits;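 active = inhibition above about 55%, limit read from the data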
Mdm2 MdmX conf = confirmation of human Mdm2/MdmX interaction inhibitors; inhibition, % at 8 µM; 10,000 compounds, 55% hits; AID 489028; shares compounds with Mdm2-MdmX inh; Mdm2-MdmX binding, luminescent assay; in the data active = inhibition above about 40%
FLuc counter = inhibits full-length luciferase, flagging false Mdm2/MdmX hits; shares compounds with Mdm2-MdmX inh; SaOS-2 full-length luciferase counterscreen, luminescence; inhibition, % at 8 µM; 6,200 compounds, 77% hits; AID 504607;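 active = mean inhibition at 8 µM reaching about 37%, which flags the compound as non-specific, limit read from the data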;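 also: p53-null SaOS-2 cells with luciferase driven by a doxycycline-inducible promoter; compound on cells about two nights before reading with doxycycline added after day one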
Large screens that a line does not name were inactive (follow-up assays come after a bar, where shown).

COc1cc([C@@H]2c3cc4c(cc3[C@@H](O)[C@@H](CO)[C@@H]2CO)OCO4)cc(OC)c1O[Si](C)(C)C(C)(C)C	Mdm2-MdmX inh 52.7 (no result: ABHD5 PLIN5 PPI, Granule exo inh) | Mdm2 MdmX conf inactive
C/C=C/C(=O)OCC(=O)Nc1cc([N+](=O)[O-])ccc1Cl	none
O=C(c1ccc2c(Cl)c3c(nc2c1)CCCC3)N1CCC(N2CCCCC2)CC1	Mdm2-MdmX inh 58 | Mdm2 MdmX conf inactive
COC(=O)C(C(=O)Nc1ccc(OC)cc1)C1CCCCCC1 (centres undefined)	Mdm2-MdmX inh 56 | Mdm2 MdmX conf 40 | FLuc counter 66
CCn1c(SCC(=O)c2cc(C)n(-c3ccc(C(=O)OC)cc3)c2C)nnc1-c1cccnc1	none
Cc1ccc(CN2C(=O)CSc3ccc(C(=O)NC4CC4)cc32)cc1	none
CCOCCCNC(=O)c1cn(CC)c2ccc(S(=O)(=O)N3CCC(C)CC3)cc2c1=O	none
CCOC(=O)c1c(NC(=O)CSc2nc3ccc(C)cc3[nH]2)sc2c1CC(C)(C)NC2(C)C	Mdm2-MdmX inh 75 | Mdm2 MdmX conf 48 | FLuc counter 69
COc1ccc(/C=C2\SC(=S)N(CCC(=O)N3CCOCC3)C2=O)cc1	none
COc1cccc(/C=c2\s/c(=C\C(=O)C(C)(C)C)[nH]c2=O)c1	none
Cn1c(-c2cc(Cl)ccc2O)nc2c1c(=O)[nH]c(=O)n2Cc1ccccc1	none
CCN(CC)CCCN=C1N[C@@H](c2cccc(C(F)(F)F)c2)C(C(=O)OC)=C(C)N1CC	Mdm2-MdmX inh 100 | Mdm2 MdmX conf 75 | FLuc counter inactive
COc1ccc(OC(=O)C(C)N2C(=O)c3ccccc3C2=O)cc1 (centres undefined)	none
CC1/C(=N/O)CC(c2ccccc2)NC1c1ccccc1 (centres undefined)	none
Cc1ccc(Nc2nnc(SCC(=O)c3c(N)n(C4CC4)c(=O)[nH]c3=O)s2)cc1C	Mdm2-MdmX inh 71 | Mdm2 MdmX conf inactive
COc1ccc(-c2oc3cccnc3c2C#CCO)cc1	none
Cc1ccc(-c2nc3ncccc3o2)cc1NC(=O)c1sc2ccccc2c1Cl	Mdm2-MdmX inh 82.9 | Mdm2 MdmX conf inactive
Cc1onc(-c2ccccc2Cl)c1C(=O)N1CCN(C=O)CC1	none
Cc1cccc(-c2nc(CSCC(=O)NCc3cccs3)c(C)o2)c1	none
COc1cccc(-n2c(SCC(=O)Nc3cc(C)on3)nc3ccccc3c2=O)c1	none
COc1cccc(/C=C2\SC(=S)N(CCCC(=O)N3CCCCC3)C2=O)c1	Mdm2-MdmX inh 87.8 | Mdm2 MdmX conf 62.5 | FLuc counter inactive
CCOC(=O)c1ccccc1Nc1cn(C(C)=O)c2ccccc12	Mdm2-MdmX inh 59 | Mdm2 MdmX conf 47 | FLuc counter 80
O=C(C[C@H]1C[C@H](C(=O)N2CCOCC2)[C@@]2(CCC3CCCC3)c3[nH]c4cc(-c5ccco5)ccc4c3CCN2C1=O)NCCN1CCOCC1	none
Clc1ccc(Cn2ncc3c(N4CCCCC4)ncnc32)cc1	none
Cc1ncc(CO)c2c1Oc1nc(-c3ccccc3)nc(SCC(=O)N3CCOCC3)c1C2	none
Cc1nn(C)cc1C1Nc2ccccc2C(=O)N1O (centres undefined)	none
Oc1ccc(Br)cc1-c1cc(-c2ccc(Cl)cc2)n[nH]1	Mdm2-MdmX inh 85 | Mdm2 MdmX conf inactive | FLuc counter inactive
CCc1ccc(OCC(=O)NC(NC(=S)Nc2ccc(Cl)cc2)C(Cl)(Cl)Cl)cc1 (centres undefined)	Mdm2-MdmX inh 84 | Mdm2 MdmX conf 92 | FLuc counter inactive
O=C(Cn1cnc2c(oc3nc4c(cc32)CCCC4)c1=O)Nc1cccc(Cl)c1	Mdm2-MdmX inh 57.0 | Mdm2 MdmX conf inactive
CS(=O)(=O)N1N=C(c2ccco2)CC1c1ccc(Cl)cc1 (centres undefined)	none
O=C(NC1CCCC1)c1cnn2c(C(F)(F)F)cc(-c3ccc4c(c3)OCO4)nc12	Mdm2-MdmX inh 62 | Mdm2 MdmX conf inactive
COc1cc(/C=C2\SC(=Nc3ccccc3)N(Cc3ccco3)C2=O)ccc1OC(C)C(=O)O (centres undefined)	none
C#CCOCCOCCOCCNc1nc(N2CCN(C(=O)[C@H](CCCCN)n3cc([C@@H](N)C(C)CC)nn3)CC2)nc(N2CCN(C(=O)[C@H](Cc3cc4ccccc4[nH]3)n3cc([C@@H](N)C(C)CC)nn3)CC2)n1 (some centres undefined)	none
Nc1nc(Cl)cc(N2CCC(c3cc(-c4ccc(Cl)cc4)n[nH]3)CC2)n1	Mdm2-MdmX inh 84 | Mdm2 MdmX conf inactive
